In ChEMBL document CHEMBL1125395, “Development of high-affinity 5-HT3 receptor antagonists. 1. Initial structure-activity relationship of novel benzamides” (J Med Chem, 1992):
pKi: −log10 of the molar value.

Experiments:
[1] = biological target: T1, Serotonin 3 (5-HT3) receptor (Rattus norvegicus, UniProt P35563+Q9JJ16); test: Displacement of the 5-hydroxytryptamine 3 receptor ligand [3H]GR-65630 from rat brain cortical membranes.; assay type: cell membranes, Membrane
T1 sequence (P35563 whole entry): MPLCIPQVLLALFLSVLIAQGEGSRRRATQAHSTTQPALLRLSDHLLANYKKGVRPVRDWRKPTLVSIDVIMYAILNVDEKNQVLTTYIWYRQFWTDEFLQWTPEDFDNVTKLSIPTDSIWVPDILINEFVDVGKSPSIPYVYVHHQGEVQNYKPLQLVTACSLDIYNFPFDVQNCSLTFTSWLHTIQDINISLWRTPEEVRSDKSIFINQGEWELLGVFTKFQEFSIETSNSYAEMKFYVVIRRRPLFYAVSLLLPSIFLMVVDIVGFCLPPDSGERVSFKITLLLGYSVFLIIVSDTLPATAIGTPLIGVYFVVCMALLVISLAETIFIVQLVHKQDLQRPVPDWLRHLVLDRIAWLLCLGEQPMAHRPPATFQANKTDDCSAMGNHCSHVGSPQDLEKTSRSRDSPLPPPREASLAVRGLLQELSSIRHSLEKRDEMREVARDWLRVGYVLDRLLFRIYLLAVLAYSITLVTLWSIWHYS
T1 sequence (Q9JJ16 whole entry): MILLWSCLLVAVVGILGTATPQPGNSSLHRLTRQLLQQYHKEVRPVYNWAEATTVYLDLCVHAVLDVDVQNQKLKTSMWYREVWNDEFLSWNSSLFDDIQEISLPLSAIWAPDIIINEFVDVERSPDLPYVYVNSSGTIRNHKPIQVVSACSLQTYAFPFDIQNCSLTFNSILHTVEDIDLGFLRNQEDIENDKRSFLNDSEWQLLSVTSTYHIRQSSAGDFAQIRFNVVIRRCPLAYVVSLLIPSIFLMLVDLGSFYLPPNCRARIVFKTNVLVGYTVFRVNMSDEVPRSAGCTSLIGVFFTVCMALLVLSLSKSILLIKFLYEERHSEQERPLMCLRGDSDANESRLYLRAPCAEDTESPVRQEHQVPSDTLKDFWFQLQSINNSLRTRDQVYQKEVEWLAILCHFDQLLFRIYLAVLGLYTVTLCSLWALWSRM
Procedure, shortened: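 Entorhinal cortex from frozen rat brains homogenized, spun 40000g 10 min in HEPES buffer (25 mM HEPES, CaCl2 5 mM, pH 7.4). Filtration, Tris pH 7.7 washes, scintillation counting. Four-six concentrations in triplicate; Ki via Cheng-Prusoff.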

[2] = system: Mustela putorius furo; test: Antiemetic activity (intravenous administration) against cisplatin-induced emesis in ferret, as the dose required to reduce emetic episodes to 50% of control value; assay type: functional
Procedure, shortened: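 Castrated male Fitch ferrets (1-2 kg, nonfasted), jugular catheter implanted ≥48 h prior. Compound in 0.9% saline iv (2 mL/kg) 30 min before and 45 min after cisplatin 3 mg/kg iv. Emetic episodes counted for 4 h post-cisplatin, % inhibition vs vehicle controls run in tandem; dose halving episodes from 4-10 animals/dose, ≥3 doses, 95% confidence limits.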

[3] = system: Mustela putorius furo; test: Antiemetic activity (intravenous administration) against cisplatin-induced emesis in ferret, as the dose required to increase latency to first emetic bout by 100%; assay type: functional
Procedure, shortened: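 Nonfasted castrated male Fitch ferrets (1-2 kg) with jugular vein catheter implanted under pentobarbital ≥48 h earlier. Drug in 0.9% saline, 2 mL/kg iv, 30 min before and 45 min after cisplatin (3 mg/kg iv). Emetic latency recorded over 4 h; % increase vs tandem vehicle; dose raising mean latency 100%. 3-12 ferrets/dose, ≥3 doses, 95% confidence limits.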

[4] = system: Mustela putorius furo; test: Antiemetic activity (oral administration) against cisplatin-induced emesis in ferret, as the dose required to increase latency to first emetic bout by 50%; assay type: functional
Procedure, shortened: (§1)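 Nonfasted castrated male Fitch ferrets (1-2 kg), each used once. Drug dissolved/suspended in 0.5% methylcellulose in gelatin capsule, given po 60 min before cisplatin 3 mg/kg iv (via jugular catheter). Vehicle controls in tandem. Observed 4 h; emetic episodes and latency to first bout recorded. ED50 from 3-12 animals per dose, at least 3 doses, with 95% confidence limits.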

[5] = system: Mustela putorius furo; test: Antiemetic activity (oral administration) against cisplatin-induced emesis in ferret, as the dose required to reduce emetic episodes to 50% of control value; assay type: functional; procedure, shortened: as §1

Row | SMILES | pKi [1] | ED50 [2] [mg/kg] | ED100 [3] [mg/kg] | ED50 [4] [mg/kg] | ED50 [5] [mg/kg]
1 | CN1CC2CCC1CC(OC(=O)c1c[nH]c3ccccc13)C2 (stereo unspecified) | 8.78 |  |  |  | 
2 | O=C(NC1CN2CCC1CC2)c1cc(Cl)cc2c1OCCCC2 (stereo unspecified) | 8.91 |  |  |  | 
3 | CN1C2CCCC1CC(NC(=O)c1nn(C)c3ccccc13)C2 (stereo unspecified) [GRANISETRON] |  | 0.226 | 0.082 | 0.117 | 0.119
4 | CCC(C)Oc1c(C(=O)NC2CN3CCC2CC3)cc(Cl)cc1C1CCCCC1 (stereo unspecified) | < 7.52 |  |  |  | 
5 | O=C(NC1CN2CCC1CC2)c1cc(Cl)cc2c1OC1(CCCCC1)C2 (stereo unspecified) | 8.97 | 0.002 | 0.006 |  | 
6 | Cc1nccn1CC1CCc2c(c3ccccc3n2C)C1=O (stereo unspecified) [ONDANSETRON] |  | 0.008 | 0.015 | 0.031 | 0.28
7 | CC1(C)CCCc2cc(Cl)cc(C(=O)NC3CN4CCC3CC4)c2O1 (stereo unspecified) | 7.81 |  |  |  | 
8 | COc1c(C(=O)NC2CN3CCC2CC3)cc(Cl)cc1C1CCCCC1 (stereo unspecified) | 8.22 |  |  |  | 
9 | O=C(NC1CCN2CCCC1C2)c1cc(Cl)cc2c1OCCCC2 (stereo unspecified) | 7.20 |  |  |  | 
10 | O=C(N[C@@H]1CN2CCC1CC2)c1cc(Cl)cc2c1OC1(CCCCC1)C2 | 9.72 | 0.009 | 0.005 | 0.004 | 0.009
11 | CCN(CC)CCNC(=O)c1cc(Cl)c(N)cc1OC [METOCLOPRAMIDE] | 6.00 | 1.45 | 2.1 | > 5 | 6.17
12 | O=C(N[C@H]1CN2CCC1CC2)c1cc(Cl)cc2c1OC1(CCCCC1)C2 | 9.05 | 0.099 | 0.055 |  | 
13 | COc1cc(N)c(Cl)cc1C(=O)NC1CN2CCC1CC2 (stereo unspecified) [ZACOPRIDE] | 8.82 |  |  |  | 
14 | Nc1c(Cl)cc2c(c1C(=O)NC1CN3CCC1CC3)OCCCC2 (stereo unspecified) | < 7.00 |  |  |  | 
15 | O=C(NC1CN2CCC1CC2)c1cc(Cl)cc2c1OCCCCC2 (stereo unspecified) | 8.33 |  |  |  | 
16 | COc1ccc(Cl)cc1C(=O)NC1CN2CCC1CC2 (stereo unspecified) | 7.33 |  |  |  | 
17 | O=C(NC1CN2CCC1CC2)c1cc(Br)cc2c1OCCCC2 (stereo unspecified) | 8.67 |  |  |  | 
18 | O=C(NC1CN2CCC1CC2)c1cccc2c1OCCCC2 (stereo unspecified) | 7.86 |  |  |  | 
